Compound activity as filed in PubChem.
NPY-Y1 PAM-ag: potentiators or agonists of human neuropeptide Y receptor Y1. NPY-Y1 expressing cells, potentiator/agonist activation. activation, % at 3.6 µM. actives 0.37% (n = 220,000); in the data active = activation above about 33%, passing the limit was not always enough;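 also: cells stimulated with NPY at EC10 then isoproterenol at EC100; 0% = low agonist plus stimulus and 100% = saturating agonist plus stimulus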
Target sequence (P25929 whole entry, looked up): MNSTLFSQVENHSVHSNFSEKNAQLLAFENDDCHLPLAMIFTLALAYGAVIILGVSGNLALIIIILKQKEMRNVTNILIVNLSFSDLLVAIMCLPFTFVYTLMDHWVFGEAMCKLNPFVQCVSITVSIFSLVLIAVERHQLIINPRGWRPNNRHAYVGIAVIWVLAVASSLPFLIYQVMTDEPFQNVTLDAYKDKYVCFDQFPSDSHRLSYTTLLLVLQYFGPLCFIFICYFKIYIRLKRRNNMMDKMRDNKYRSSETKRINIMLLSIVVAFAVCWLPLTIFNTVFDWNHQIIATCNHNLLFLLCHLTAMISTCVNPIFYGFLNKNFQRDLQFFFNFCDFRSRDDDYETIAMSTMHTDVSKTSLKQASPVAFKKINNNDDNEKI
NPY-Y2 antag: NPY-Y2 (human) receptor antagonism | P49146 | NPY-Y2 expressing cells, antagonist mode | inhibition, % at 2.7 µM | actives 0.99% (n = 140,000) | AID 793; in the data active = inhibition above about 17%;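 also: 0% = vehicle with agonist challenge and 100% = reference antagonist with challenge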
NPY-Y2 PAM-ag: potentiates or activates human NPY-Y2 receptor. P49146. cells expressing NPY-Y2, potentiator/agonist read-out. activation, % at 3.6 µM. actives 0.45% (n = 220,000); in the data active = activation above about 27%;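 also: cells stimulated with NPY near EC25 plus isoproterenol at EC100; 0% = vehicle plus submaximal agonist and 100% = vehicle plus saturating agonist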
NPY-Y1 antag: blocks the human neuropeptide Y Y1 receptor; P25929; HEK293-CNG Y1 cells, membrane potential fluorescence; NPY at EC95, then isoproterenol; inhibition, % at 3.6 µM; actives 1% (n = 200,000); AID 1040;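 active = inhibition above the campaign mean inhibition of all tested compounds plus 3 SD, cut at about 20% in these data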;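 also: 0% = DMSO wells given NPY plus isoproterenol and 100% = isoproterenol alone without NPY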
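Assay system: HEK293 Y1/CNG channel cell line; Doses: single compound dose of 3.6 µM, 0.4% DMSO; Timing: dye 3 h, compound 60 min room temperature, stimulation 45 min; Technique: Membrane-potential fluorescent dye readout; Measure: % inhibition of NPY effect.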
WT yeast gro inh: growth inhibition of WT yeast, mitochondrial fusion screen; mitochondrial fusion phenotypic screen, WT strain; inhibition, % at 10 µM; actives 2.1% (n = 190,000); AID 1362; in the data active = inhibition above about 58%; tested in S. cerevisiae
RAM network inh: inhibitors of the yeast RAM network. actives 1.8% (n = 190,000). inhibition, % at 50 µM. AID 868. S. cerevisiae dse1pr::URA3 reporter, 5-FOA growth OD615, 2 d; analog-sensitive cbk1-as2 kinase mutant strain;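 active = inhibition above a set limit, 3 SD over mean compound inhibition, cut at about 8.4% in these data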;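 also: 0% = DMSO-only wells with no growth and 100% = 10 µM 1-NA-PP1 full growth; inhibition rescues growth on 5-FOA so higher OD means more RAM inhibition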
NPY-Y2 confirm: human NPY-Y2 potentiation or agonism, confirmation; activation, % at 3.6 µM; shares compounds with NPY-Y2 PAM-ag; AID 1539; actives 20% (n = 450); cell-based NPY-Y2 potentiator/agonist assay; in the data active = activation above about 33%
NPY-Y1 counter: potentiates or activates NPY-Y1, counter-screen for NPY-Y2 hits. shares compounds with NPY-Y2 PAM-ag. Y1 HEK293-CNG cells, membrane potential fluorescence. actives 20% (n = 450). activation, % at 3.6 µM; in the data active = activation above about 45%;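 also: cells stimulated with submaximal NPY then isoproterenol with phosphodiesterase inhibitor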
NPY-Y1 agonist 2: activates human NPY-Y1, counter-screen for NPY-Y2 potentiators; shares compounds with NPY-Y2 PAM-ag; HEK293 Y1-CNGC, membrane potential fluorescence, agonism; activation, % at 3.6 µM; actives 37% (n = 450);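 active = activation above the mean of DMSO-only control wells plus 3 SD, cut at about 18% in these data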;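 also: cells stimulated with 1 µM isoproterenol plus the PDE inhibitor Ro 20-1724; 0% = isoproterenol with DMSO and no NPY and 100% = 40 nM NPY; Y1 agonists lower the membrane potential dye signal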
CNGC inh: cyclic nucleotide gated channel inhibition as counter-screen; shares compounds with NPY-Y2 PAM-ag; HEK293-CNG parental, isoproterenol cAMP, membrane potential fluorescence; inhibition, % at 3.6 µM; actives 32% (n = 450); AID 1703;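 active = inhibition above the control-well mean plus 3 SD of those wells, cut at about 22% in these data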;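 also: 0% = DMSO with isoproterenol and 100% = DMSO without isoproterenol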
NPY-Y2 ag 2: activates human NPY-Y2 receptor in potentiator counter-screen | HEK293 Y2/CNGC cells, membrane potential fluorescence, agonist mode | activation, % at 3.6 µM | AID 1710 | shares compounds with NPY-Y2 PAM-ag | actives 56% (n = 450);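 active = activation above the mean of solvent-only control wells plus 3 SD, cut at about 10% in these data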;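 also: cells stimulated by isoproterenol with no NPY added so direct agonism is tested; 0% = DMSO with isoproterenol alone and 100% = NPY at EC100 plus isoproterenol; agonism lowers probe fluorescence through less cAMP and CNG channel opening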
Starred values were filed as active, the others as inactive; . = no result given. Compounds with a hit are over-represented: about 4.9% of the library has one in this group of screens.

SMILES	NPY-Y1 PAM-ag	NPY-Y2 antag	NPY-Y2 PAM-ag	NPY-Y1 antag	WT yeast gro inh	RAM network inh	NPY-Y2 confirm	NPY-Y1 counter	NPY-Y1 agonist 2	CNGC inh	NPY-Y2 ag 2
COc1ccc(-c2csc(NC(=O)c3ccccc3NS(=O)(=O)c3ccc(C)cc3)n2)cc1	36.4	0.8	64.9*	-7.5	11.4	-1.0	30.6	-1.8	1.4	-4.3	24.8*
Cc1ccc(S(=O)(=O)Nc2ccc(NC(=O)c3c(F)c(F)c(F)c(F)c3F)cc2)cc1	38.0	.	34.9*	-4.6	13.6	2.0	22.9	34.7	26.5*	27.7*	23.7*
COC(=O)/C=c1/s/c(=C(/C#N)C(=O)N2CCCCC2)n(-c2ccccc2)c1=O	-8.5	-0.5	0.9	1.3	-13.1	2.0	.	.	.	.	.
CNc1nc(N)c(C(=O)C23CC4CC(CC(C4)C2)C3)s1	26.5	.	31.4*	-6.3	-12.8	1.1	11.4	17.4	14.5	11.8	1.5
Nc1c(C(=O)Nc2ccccc2)sc2nc3c(c(-c4ccco4)c12)CCCC3	-49.9	0.3	-15.8	6.0	8.9	3.2	.	.	.	.	.
Cc1ccc(NC(=O)Cn2cccc2)cc1Cl	-18.0	0.2	-1.7	-3.0	-5.4	-0.1	.	.	.	.	.
COc1cc(Cl)c(C)cc1NC(=O)COC(=O)/C=C/c1c(C)nn(C2CCS(=O)(=O)C2)c1Cl (configuration not stated)	11.0	1.3	11.2	5.8	-9.2	3.1	.	.	.	.	.
CCOC(=O)c1oc2ccccc2c1CSc1nnnn1-c1ccc(OC)cc1	-3.3	4.8	-16.5	6.5	5.0	7.4	.	.	.	.	.
OC1(c2ccc(F)cc2)CSC(=Nc2cccnc2)N1Cc1ccco1 (configuration not stated)	25.6	.	33.5*	-10.7	3.4	1.4	6.7	19.2	5.4	-1.9	7.5
CCN1CC2CCCC3(C1)C(=O)NC1(CCCCC1)N=C23 (configuration not stated)	16.4	-0.5	-7.1	-0.8	13.1	2.4	.	.	.	.	.
Cc1cc(N)n2ncc(-c3ccc(Cl)cc3)c2n1	47.9	-5.6	37.1*	-14.3	21.8	0.5	32.5	51.8*	39.8*	38.6*	43.7*
CCC(NC(C)C)C(O)c1ccc(O)c(O)c1 (configuration not stated)	61.1	0.4	64.9*	-3.5	-0.8	-1.0	52.7*	50.6*	67.5*	52.9*	40.7*
Cc1ccc(NC2=C(Cl)C(=O)OC2OC(=O)c2ccco2)c(C)c1 (configuration not stated)	-4.7	6.2	0.7	7.0	-8.9	1.4	.	.	.	.	.
Clc1ccccc1CN(Cc1ccccc1)C(c1cccs1)c1nnnn1C1CCCC1 (configuration not stated)	-41.5	4.6	-3.0	1.8	-4.4	5.6	.	.	.	.	.
N#C/C(=N\Nc1ccc(Cl)cc1)C(=O)c1ccccc1	34.9	-0.5	47.3*	-12.1	.	4.1	19.1	-3.0	6.6	0.7	19.8*
O=C(COc1ccc(F)cc1)N1c2ccccc2CCc2ccccc21	1.4	4.7	19.0	-3.8	3.8	1.5	.	.	.	.	.
O=C(NCC1CCCO1)C1CCC(=O)N1CCc1ccccc1 (configuration not stated)	32.7	-0.7	-6.4	1.3	0.8	.	.	.	.	.	.
CCc1nc(NCC(C)C)c(C#N)c2c1COC(C)(C)C2	-7.8	-0.9	38.0*	-2.0	-9.2	3.4	-5.8	-8.4	-25.9	-13.9	-13.2
CC(C)C(c1nnnn1C1CCCCC1)N1CCc2ccccc21 (configuration not stated)	1.8	7.9	59.4*	9.3	12.1	1.4	-1.9	-1.6	10.5	-4.0	6.6
NC(=O)CSc1nnc(-c2ccc(S(=O)(=O)N3CCCC3)cc2)o1	1.9	1.4	-16.8	5.2	-14.7	2.9	.	.	.	.	.
